The target in assay [1] is D(2) dopamine receptor (Rattus norvegicus) (UniProt P61169). The assay is described as follows: Dopamine D2 agonistic activity (2 mg/kg) as percent change in prolactin level in reserpinized rats. It is filed as functional, organism-based. In short, it runs like this: (§1)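 Male Sprague-Dawley rats were given reserpine 15 mg/kg ip as an aqueous suspension 18 h before dosing. Compound in 10% ethanol was given ip; controls received saline. Rats were killed 1 h later and blood was allowed to clot. Serum prolactin was measured by NIAMD radioimmunoassay as ng NIAMD-prolactin-PR-1/mL and expressed as percent change versus control.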

Assay [2] shares this target. As to the kind of experiment: Dopamine D2 agonistic activity (2 mg/kg) as plasma prolactin level in reserpinized rats. It is filed as functional, organism-based. In short, it runs like this:
as §1

For assay [3] the target is unchanged. The note with it: Plasma.

Chain of D(2) dopamine receptor (Rattus norvegicus) (P61169 whole entry): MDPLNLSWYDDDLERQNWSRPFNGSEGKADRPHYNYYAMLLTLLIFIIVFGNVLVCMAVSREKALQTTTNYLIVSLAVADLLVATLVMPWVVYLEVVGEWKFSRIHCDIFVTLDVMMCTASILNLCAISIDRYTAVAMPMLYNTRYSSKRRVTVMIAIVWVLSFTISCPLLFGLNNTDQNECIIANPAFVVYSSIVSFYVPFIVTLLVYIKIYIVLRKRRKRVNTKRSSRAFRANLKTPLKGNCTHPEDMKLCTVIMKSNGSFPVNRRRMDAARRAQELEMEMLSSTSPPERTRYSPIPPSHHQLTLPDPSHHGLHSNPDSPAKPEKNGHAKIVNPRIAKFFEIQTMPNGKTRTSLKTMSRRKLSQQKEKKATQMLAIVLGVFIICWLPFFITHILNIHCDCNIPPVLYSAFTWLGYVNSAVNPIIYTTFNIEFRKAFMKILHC

With `CCCN(CCC)C1CCc2ccc(NS(C)(=O)=O)cc2C1` (configuration not stated), the Change in assay [1] is -41%. The molecule further had a PRL in assay [2] of 28.3 ng/mL.

Take `CCCN(CCC)CCc1ccc2cc[nH]c2c1`: the Change in assay [1] was 0%. The molecule further returned a PRL in assay [2] of 51.2 ng/mL. Turning to `CCCN(CCC)CCc1cccc(NC(C)=O)c1`, the Change in assay [1] is -19%. Also, the PRL in assay [2] worked out at 36.9 ng/mL. For `CCCN(CCC)C1CCc2cc3cc[nH]c3cc2C1` (configuration not stated), in that order: -37% and 30.6 ng/mL. For `CCCN(CCC)C1CCc2ccc(NC(C)=O)cc2C1` (configuration not stated), in that order: -19% and 38.9 ng/mL. On to `CCCN(CCC)CCc1cccc(NC(=O)C(F)(F)F)c1`, for which the Change in assay [1] was -21%. In addition, the PRL in assay [2] was determined as 36.8 ng/mL. In the case of `CCCN(CCC)CCc1cccc(NS(C)(=O)=O)c1`, the Change in assay [1] is -76%. This molecule also returned a PRL in assay [2] of 12.6 ng/mL.

As for `CCCN(CCC)C1CCc2ccc3[nH]ccc3c2C1` (configuration not stated), the PRL in assay [3] worked out at 3.8 ng/mL. Take `CCCN(CCC)CCc1cccc2[nH]ccc12`: the Change in assay [1] was -69%. The molecule further returned a PRL in assay [2] of 5 ng/mL.

These data come from ChEMBL document CHEMBL1124588, “Synthesis and evaluation of N,N-di-n-propyltetrahydrobenz[f]indol-7-amine and related congeners as dopaminergic agonists” (J Med Chem, 1989).
